Assay outcomes deposited in PubChem by several laboratories.
Shown are actives, neighbours in structure and some others; about 4.9% of the full set was active somewhere.
CHT inh: inhibitors of human choline transporter CHT; Q9GZV3; CHT-expressing cells, membrane potential dye, choline response; active compounds read low; B-score at 10 µM; actives 0.86% (n = 310,000);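 active = B-score over 3 SD under the library average, and starting fluorescence ratio not unusually high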;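 also: choline stimulus applied at its EC90 after an EC20 pre-addition; B-score computed on integrated fluorescence ratio after choline addition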
HSF1 activator: increases HSF-1 driven luciferase reporter signal; actives 1.7% (n = 300,000); activation, % at 9 µM; NIH3T3-HGL HSF-1 luciferase reporter, MG132, 8 h; 100% = twice DMSO control signal;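 active = mean replicate activation of at least 50% with a set share of replicates each reaching 50%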;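 also: 0% = median of the neutral control wells and 100% = twice that signal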
HSF1 inh: HSF1 inhibition; activity change, negative = inhibition, % at 7.5 µM (by protocol); actives 0.77% (n = 300,000); NIH3T3-HGL HSE-luciferase, MG132-induced, luminescence 8 h; active compounds read low;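 active = more than half of replicate wells show activity change below -50%, luminescence cut by over half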;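 also: luciferase reports HSF-1 transcriptional activity via heat shock element; 0% = median of DMSO wells and -100% = zero luminescence signal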
PHOSPHO1 block: blocks human PHOSPHO1 phosphatase activity; Q8TCT1; recombinant PHOSPHO1, absorbance phosphatase assay; inhibition, % at 13.3 µM; actives 1.1% (n = 290,000); AID 1565; in the data active = inhibition above about 60%
Target sequence (Q8TCT1 whole entry, looked up): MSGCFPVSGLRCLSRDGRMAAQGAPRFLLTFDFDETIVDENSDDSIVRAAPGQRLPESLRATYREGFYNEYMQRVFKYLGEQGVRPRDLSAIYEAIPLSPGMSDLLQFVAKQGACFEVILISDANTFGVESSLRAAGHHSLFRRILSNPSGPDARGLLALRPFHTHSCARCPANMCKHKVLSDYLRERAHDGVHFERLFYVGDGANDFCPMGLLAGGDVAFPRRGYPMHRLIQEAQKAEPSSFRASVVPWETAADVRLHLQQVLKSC
CHT allo act: allosterically activates the human high affinity choline transporter; Q9GZV3; CHT-expressing cells, membrane potential dye, choline EC20; active compounds read high; LV-AA mutant CHT in HEK293 cells; B-score at 10 µM; actives 0.49% (n = 310,000);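 active = initial fluorescence not abnormally high and integrated response B-score, plate-corrected, over 3 SD above library mean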
Lipid droplet: hepatic lipid droplet formation modulation | AML12 mouse hepatocytes, oleate lipid droplets, BODIPY imaging | inhibition, % at 6.5 µM | actives 0.4% (n = 240,000);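 active = lipid droplet intensity inhibited by at least 50%, with more than 500 cells counted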
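Material – mouse AML12 hepatocyte cell line, fixed after treatment · Compound dosing – one dose, 6.5 µM compound · Times – compound with oleate, overnight · Measured by – Image-based BODIPY and DAPI two-channel analysis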
Lipid drop inh: hepatic lipid droplet formation inhibition, confirmed. shares compounds with Lipid droplet. AML12 mouse hepatocytes, BODIPY lipid droplet imaging; droplets induced with 100 µM oleic acid. inhibition, % at 5.2 µM. actives 65% (n = 870). AID 463183;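 active = inhibition of lipid droplet metric at least 50%, with more than 300 cells in each of four replicates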;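 also: plate controls were DMSO with oleic acid for no effect and 5 µM Triacsin-C for full effect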
AML12 cytotox: AML12 hepatocyte cytotoxicity (counter-screen); shares compounds with Lipid droplet; AML12 mouse hepatocytes, DAPI nuclear morphology cytotoxicity imaging; active compounds read high; cells fed 100 µM oleate overnight; z-score at 5 µM; actives 3% (n = 870); AID 463200; in the data active = z-score above about 6.3;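 also: compound exposure lasted overnight at 37 °C before fixation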
AML12 tox conf: confirmation of cytotoxicity in AML12 mouse hepatocytes; cytotoxicity, % at 50 µM; shares compounds with Lipid droplet; AML12 mouse hepatocyte viability, ATP luminescence; cells loaded with 100 µM oleic acid; 530 tested, under 10 active;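 active = cytotoxicity above 50% in each of four replicates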;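 also: compound exposure lasted overnight at 37 °C before the ATP read; 0% = DMSO-treated cells and 100% = wells with no cells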
* marks the source's active call; other numbers are inactive results; i = inactive; . = no result given.

SMILES	CHT inh	HSF1 activator	HSF1 inh	PHOSPHO1 block	CHT allo act	Lipid droplet	Lipid drop inh	AML12 cytotox	AML12 tox conf
Nc1nc(SCc2ccc(Cl)cc2Cl)ns1	i	21	9	-1	i	2	.	.	.
Cn1c(=O)c(C(=O)COC(=O)c2cc(C3CC3)nc3ccccc23)c(N)n(Cc2ccccc2)c1=O	i	.	.	11	i	55*	82*	-0.96	.
CN1CCN(c2nc(-c3ccco3)cc(C(F)(F)F)n2)CC1	i	-5	-6	3	i	-14	.	.	.
O=C(CCNC(=O)c1ccccc1Cl)NCC12CC3CC(CC(C3)C1)C2	i	-9	-2	-7	i	-8	.	.	.
O=C(NCCc1cccnc1)c1cc(COc2ccc(F)cc2F)on1	i	5	5	18	i	95*	35	-0.62	.
COc1ccccc1NS(=O)(=O)c1cc(NC(=O)c2cc3ccccc3oc2=O)ccc1C	i	3	6	11	i	58*	52	-0.64	.
Oc1[nH]c2ccccc2c1C=Nc1ccc2c(c1)OCCO2	.	45	26	8	.	.	.	.	.
O=C(CSc1nnnn1-c1ccccc1Cl)Nc1ccc2c(c1)OCCO2	i	-38	-29	2	i	-6	.	.	.
O=C(NC1CC(=O)N(c2ccc(Cl)cc2)C1)C1CC1 (stereo not given)	i	-6	1	.	i	.	.	.	.
C/C(=N\NC(=O)CN(c1ccccc1Br)S(C)(=O)=O)c1ccc2c(c1)OCCO2	i	18	9	14	i	-22	.	.	.
N/C(=N\c1nc2c(c(=O)[nH]1)CCCC2)Nc1ccc(Oc2ccccc2)cc1	i	.	.	-1	i	61*	41	1.1	.
COc1cc(C(=S)N2CCOCC2)cc(OC)c1OC(=O)c1ccccc1[N+](=O)[O-]	i	2	-2	35	i	56*	30	-0.23	.
COc1ccc(N=Nc2nc(-c3ccccc3)c(-c3ccccc3)[nH]2)cc1	i	25	3	-18	i	100*	108*	1	-10
O=C(CSc1nc2ccccc2c(=O)n1-c1ccccc1)NCC1CCCO1 (stereo not given)	i	0	-8	-10	i	-4	.	.	.
Cc1noc(C)c1COC(=O)c1cc2c3ccccc3n(C)c2s1	i	.	.	35	i	.	.	.	.
COc1ccc(C2(c3ccc(OC)cc3)NC(=O)N(CC(=O)Nc3ccc(OC)c(OC)c3)C2=O)cc1	i	-40	-28	39	i	52*	74*	-1.3	18
Fc1ccccc1C1c2[nH]c3ccccc3c2CCN1Cc1cccn1-c1ncccn1 (stereo not given)	i	.	.	9	i	-20	.	.	.
CCCOc1ccc(/C=N/Nc2ccccc2[N+](=O)[O-])c(O)c1	i	-75	-69*	2	i	56*	60	-0.73	.
COCc1ccc(C(=O)NC2CCCc3c2cnn3-c2ccc(C)c(C)c2)o1 (stereo not given)	i	4	0	36	i	61*	100*	0.58	13
COc1cc(NC(=O)c2cccs2)c(OC)cc1NC(=O)CCC(=O)Nc1ccc2ncccc2c1	.	34	3	28	.	68*	95*	0.97	68
Brc1ccc2nc(-c3ccncc3)c(NC3CCCC3)n2c1	i	-3	-14	-16	i	-7	.	.	.
CN(C(=O)CSc1cc(C(=O)c2nccn2C)c2ccccc2n1)c1ccccc1	i	21	4	43	i	81*	-16	-0.019	.
COc1ccc(OC)c(NC(=O)Cc2coc3ccc4ccccc4c23)c1	i	7	0	-29	i	51*	85*	0.52	12
CCOc1ccc(C(=O)NCCNC(=O)c2ccc(OCC)cc2)cc1	i	-4	-5	-3	i	86*	96*	-0.41	18
CCc1ccc(OCc2ccc(C(=O)O)o2)cc1	i	-15	-8	19	i	59*	16	-0.027	.
Cc1ccc(-n2nc3c(=O)n(C(C)C(=O)NCCC4=CCCCC4)nc(C)c3c2C)cc1 (stereo not given)	i	5	-1	24	i	58*	83*	-1.5	18
